We go through four compounds from ChEMBL document CHEMBL3244415, “Synthesis and pharmacological properties of [5-isoleucine]-, [8-isoleucine]-, and [5,8-diisoleucine]bradykinin” (1979).

The species entered for assay [1] is Rattus norvegicus. Description: Intrinsic activity at bradykinin receptor in estrous rat uterus assessed as ratio of bradykinin dose to compound dose to give 50% maximum myotropic activity. The essentials: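 Uteri from estrous virgin rats were bathed in modified deJalon's solution with 20 mg/L CaCl2, at 30 °C, gassed with 98% O2-2% CO2. Isotonic contractions were recorded under 1 g tension. Full dose-response curves were run for bradykinin and analogue. The potency ratio was taken at the dose giving 50% maximal contraction.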

Assay [2] relates to Rattus norvegicus. Briefly: Vasodepressor activity in rat assessed as ratio of bradykinin dose to compound intravenous dose that produce 20 mmHg fall in mean blood pressure. In kind it is functional.
The next assay is filed under the species Cavia porcellus. Description: Intrinsic activity at bradykinin receptor in guinea pig ileum assessed as ratio of bradykinin dose to compound dose to give 50% maximum myotropic activity. The assay is classed as tissue-based. The essentials: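 Strips of terminal guinea pig ileum, 2–3 cm long, were held in Tyrode's solution at 36 °C and bubbled with 95% O2-5% CO2. Isotonic contractions were recorded under 1 g tension. Full dose-response curves were run for bradykinin and analogue. The potency ratio was taken at the dose giving 50% maximal contraction.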

The species entered for assay [3] is Rattus norvegicus. Briefly: Antagonist activity at bradykinin receptor in estrous rat uterus assessed as inhibition of bradykinin-induced myotropic activity at 1 x 10^-6 M preincubated for 2 mins followed by bradykinin addition. In kind it is tissue-based. Put shortly: (§1)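 Uteri from estrous virgin rats were suspended in modified deJalon's solution containing 20 mg/L CaCl2, kept at 30 °C and gassed with 98% O2-2% CO2. Isotonic contractions were recorded under 1 g tension. Analogue was added to the bath 2 min before various doses of bradykinin. Potency was compared at the concentration giving 50% maximal contraction.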

For assay [4], the species on record is Rattus norvegicus. Description: Vasodepressor activity in rat assessed as ratio of intraarterial dose of bradykinin to dose of compound that produce 20 mmHg fall in mean blood pressure. In kind it is functional, Artery. The essentials:
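Male rats were anesthetized with Dial-urethan. Mean arterial pressure was recorded from the femoral artery. Drugs were given in saline by intracarotid injection. The ratio compares bradykinin and analogue doses that each lower mean pressure by 20 mmHg.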

Assay [5] is filed under the species Rattus norvegicus. Briefly: Antagonist activity at bradykinin receptor in estrous rat uterus assessed as inhibition of bradykinin-induced myotropic activity at 2.5 x 10^-6 M preincubated for 2 mins followed by bradykinin addition. The assay is classed as tissue-based. Put shortly:
as §1

For assay [6], the species on record is Rattus norvegicus. Briefly: Antagonist activity at bradykinin receptor in estrous rat uterus assessed as inhibition of bradykinin-induced myotropic activity at 1 x 10^-5 M preincubated for 2 mins followed by bradykinin addition. In kind it is tissue-based. Put shortly: as §1

Calls of active or inactive are those of the source. No cut-off for these calls is given here. Non-standard residues stand in square brackets, D forms with d. Residues, ends and D or L forms follow the SMILES beside them. Cha = N[C@@H](CC1CCCCC1)C(=O)O

With `N=C(N)NCCC[C@H](NC(=O)[C@H](CC1CCCCC1)NC(=O)[C@@H]1CCCN1C(=O)[C@H](CO)NC(=O)[C@H](CC1CCCCC1)NC(=O)CNC(=O)[C@@H]1CCCN1C(=O)[C@@H]1CCCN1C(=O)[C@@H](N)CCCNC(=N)N)C(=O)O` (H-RPPG[Cha]SP[Cha]R-OH), the Ratio in the assay filed under Rattus norvegicus [1] came to 0.33; in the assay on Rattus norvegicus [2] it was 1; in the assay listed under Cavia porcellus, 1.
As to H-RPPGFSPIR-OH, the inhibition entry in the assay listed under Rattus norvegicus [3] was “inactive”. The Ratio in the assay filed under Rattus norvegicus [4] was determined as 0.00056.
In the case of H-RPPGISPFR-OH, the Ratio in the assay filed under Rattus norvegicus [1] amounted to 0.00028; in the assay listed under Rattus norvegicus [4], 0.00018. In the assay listed under Rattus norvegicus [5], the inhibition entry was “inactive”.
Regarding H-RPPGISPIR-OH, the Ratio in the assay filed under Rattus norvegicus [1] was under 0.0002; in the assay filed under Rattus norvegicus [4], under 0.00018. For the same compound, the inhibition result in the assay filed under Rattus norvegicus [6] is “inactive”.
